From PubChem
Compounds with a hit are over-represented: about 4.6% of the library has one in this group of screens.
TAAR1 ag: agonists of human TAAR1; CHO RD-HGA16 TAAR1, Fluo-8 calcium fluorescence; vehicle wells 0%, saturating PEA agonist 100%; activation, % at 3 µM; hit rate 0.99% among 360,000; AID 624467;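 active means activation above the mean activation of all test compounds in the run plus 3 SD, cut at about 38% in these data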
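Test system: RD-HGA16 (CHO) cells co-expressing Gα16 and hTAAR1 | Doses: Single dose, 3 µM | Schedule: 17-24 h seeding, 75 min 37 °C dye, 30 min RT | Evaluation: % activation from peak over basal fluorescence ratio, DMSO-to-PEA scaled | Technique: Kinetic Fluo-8 calcium fluorescence | Benchmarks: Low control DMSO, high control PEA (EC100)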
TAAR1 antagonist: human TAAR1 antagonism. inhibition, % at 3 µM. CHO RD-HGA16 TAAR1, Fluo-8 calcium fluorescence, antagonist. hit rate 1.5% among 360,000;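 active means inhibition above a per-plate cutoff, the mean inhibition of test compounds on that plate plus 3 SD, cut at about 49% in these data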;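 further: 0% = DMSO plus EC80 beta-PEA response and 100% = DMSO alone without agonist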
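Assay system: CHO-derived RD-HGA16 cells stably expressing human TAAR1 plus Gα16. Timing: 140 s kinetic read after compound, 140 s after agonist. Technique: kinetic Fluo-8 calcium fluorescence measurement. Measure: % inhibition of agonist calcium response.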
OX1R antag-1: OX1R (human) antagonism | inhibition, % at 6.6 µM | OX1R-expressing cells, FRET antagonist read-out | O43613 | hit rate 1.8% among 330,000; in the data active means inhibition mostly above about 38%, no sharp cut-off; inactive means mostly below about 40%;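 further: 0% = agonist challenge alone and 100% = reference antagonist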
Target sequence (O43613 whole entry, looked up): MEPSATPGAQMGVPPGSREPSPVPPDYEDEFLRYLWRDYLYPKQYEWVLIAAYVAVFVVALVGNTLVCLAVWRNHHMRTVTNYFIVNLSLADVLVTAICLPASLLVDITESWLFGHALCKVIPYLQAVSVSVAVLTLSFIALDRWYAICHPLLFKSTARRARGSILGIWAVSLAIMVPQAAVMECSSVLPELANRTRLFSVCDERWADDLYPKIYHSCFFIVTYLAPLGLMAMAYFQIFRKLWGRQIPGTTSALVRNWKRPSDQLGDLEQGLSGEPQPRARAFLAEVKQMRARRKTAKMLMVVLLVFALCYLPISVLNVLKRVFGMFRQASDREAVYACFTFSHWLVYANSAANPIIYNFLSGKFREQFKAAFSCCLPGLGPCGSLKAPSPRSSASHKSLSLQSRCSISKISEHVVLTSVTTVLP
CHO parental Ca: counter-screen for OX1R antagonists: effect in parental CHO cells | parental CHO-K1, ATP-induced calcium, Fluo-8 fluorescence | inhibition, % at 5.6 µM | hit rate 0.63% among 330,000;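 active means inhibition above that plate's mean sample inhibition plus 3 SD, cut at about 26% in these data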;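 further: 0% = ATP-challenged DMSO wells and 100% = DMSO wells without ATP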
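Material – parental CHO cells · Reagent – ATP stimulus · Compound – single nominal dose of 5.6 µM per compound · Detection – Fluo-8 fluorescence · Read-out basis – percent inhibition of calcium signal · Controls – ATP-challenged DMSO wells low, unchallenged DMSO wells high · Repeats – no replicates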
OX1R antag-2: blocks the human orexin 1 receptor; O43613; CHO/OX1R cells, Fluo-8 calcium fluorescence, orexin A; inhibition, % at 5 µM; hit rate 0.43% among 330,000;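 active means inhibition above its plate's threshold, mean inhibition of all tested compounds on the plate plus 3 SD, cut at about 37% in these data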;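 further: 0% = orexin A challenge wells and 100% = SB-334867-A antagonist wells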
GPR7 antag: antagonists of human GPR7 (neuropeptides B/W receptor 1) | GPR7-expressing cells, fluorescence antagonist assay | inhibition, % at 4.4 µM | hit rate 1.1% among 290,000 | AID 1861; in the data active means inhibition above about 16%, passing the limit was not always enough;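 further: cells stimulated with the agonist NPW; 0% = agonist with vehicle and 100% = vehicle without agonist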
* = called active by the depositor; x = no result given.

SMILES | TAAR1 ag | TAAR1 antagonist | OX1R antag-1 | CHO parental Ca | OX1R antag-2 | GPR7 antag
Cc1cc(Cl)ccc1NC(=O)CN1CCC(C(O)(c2ccccc2)c2ccccc2)CC1 | 56* | 15 | 1 | -21 | -21 | -1
COc1ccc(/C=C2/CSC/C(=C/c3ccc(OC)c(OC)c3)C2=O)cc1OC | 2 | -6 | x | x | x | x
COc1ccc(Cl)cc1NC(=O)CSc1nnc(Cc2ccc(C)cc2)c(=O)[nH]1 | 1 | -19 | 50* | -5 | -15 | x
CCC(C(=O)NCCC(C)C)n1ccc2cc(S(=O)(=O)N3CCCCC3)ccc21 (stereo not given) | x | x | 12 | 53* | 44 | 13
O=C(NCc1ccccc1)[C@H]1CCCN1C(=O)[C@H]1CCCN1C(=O)c1ccc(F)c(C(F)(F)F)c1 | -1 | -15 | x | x | x | x
CC(=O)Nc1ccc(NC(=O)C(C)OC(=O)CCCOc2ccc(Cl)cc2C)cc1 (stereo not given) | 2 | 20 | 53* | -22 | 0 | x
Cc1cccc(N2CCN(C(=O)C3CC(=O)N(c4ccc5c(c4)OCCO5)C3)CC2C)c1 (stereo not given) | 17 | 55* | -4 | -14 | 1 | x
O=C(COC(=O)CCc1c[nH]c2ccccc12)Nc1cc([N+](=O)[O-])ccc1Cl | 6 | -8 | 30 | -10 | -13 | 2
COc1cc(CCC(=O)OCc2nnc(-c3ccccc3)o2)cc(OC)c1OC | 8 | -7 | 13 | -26 | -20 | -9
COc1ccc(/C=C2/SC(=S)N(Cc3ccccc3)C2=O)cc1O | 15 | -44 | x | x | x | -18
COc1ccc(C(=O)CSc2ccc(-c3ccccc3)nn2)cc1 | 1 | -16 | 69* | -11 | 7 | -4
C=CCn1c(=N)c(C(=O)OCC)cc2c(=O)n3cccc(C)c3nc21 | x | x | 110* | -9 | -15 | -3
O=C(COc1cccc(F)c1)N[C@@H](Cc1ccccc1)c1nc2ccccc2[nH]1 | 5 | -2 | 61* | -12 | 12 | -2
CSCCC(NC(=O)COc1ccccc1)C(=O)N(C)Cc1c(F)cccc1Cl (stereo not given) | 10 | 52* | x | x | x | x
O=C(COC(=O)CSc1ccc2ccccc2c1Br)NC1CC1 | 8 | 7 | 1 | -10 | -6 | -8
COC(=O)c1ccc(N2CCN(S(=O)(=O)c3ccc4ccccc4c3)CC2)c([N+](=O)[O-])c1 | 10 | 10 | 46 | 38* | 23 | 8
Cc1cc2c(nc1C)CCCN2Cc1ccccn1 | 0 | 6 | x | x | x | x
O=C(c1ccco1)N1CCN(Cc2cc(=O)c(OCc3ccc([N+](=O)[O-])cc3)co2)CC1 | 0 | -32 | 39* | -5 | -12 | x
COc1ccc(Cn2nnnc2CN(Cc2cc3ccc(C)cc3[nH]c2=O)C2CCCC2)cc1 | 1 | 13 | 43* | -29 | -1 | 1
Cc1ccccc1N(C(=O)c1snc(C(N)=O)c1N)C(C)C(=O)NC1CCCCC1 (stereo not given) | 3 | -21 | 19 | -13 | -12 | 0
Cn1ccsc1=NC(=O)c1ccc([N+](=O)[O-])o1 | 3 | -25 | 105* | -3 | -2 | -6
CO[C@H]1CN(C)C(=O)c2ccc(NC(=O)c3ccc4c(c3)OCO4)cc2OC[C@H](C)N(CC2CC2)C[C@@H]1C | 2 | -18 | x | x | x | x
O=C(N1CCOCC1)C1(c2ccc(Cl)cc2)CCCC1 | 13 | -7 | 1 | -9 | -20 | -9
Cc1cnc(Sc2ncccc2[N+](=O)[O-])nc1 | 9 | -3 | 39 | -13 | -8 | -5
COc1ccc2ccc(OC)c(/C=N/NC(=O)c3cc4ccccc4o3)c2c1 | -1 | 12 | x | x | x | x
SMILES | TAAR1 ag | TAAR1 antagonist | OX1R antag-1 | CHO parental Ca | OX1R antag-2 | GPR7 antag
CNC(=O)c1cc(Oc2ccc(NC(=O)Nc3ccc(Cl)c(C(F)(F)F)c3)cc2)ccn1 | 44* | 47 | 47* | 19 | 39 | x
O=C(NCCc1ccccc1)c1nc(CS(=O)(=O)c2ccc(Cl)cc2)no1 | 5 | 7 | 0 | -20 | -23 | 8
c1ccc(Nc2nc(-c3ccccc3)ns2)cc1 | 9 | 17 | 49* | -3 | -13 | -8
CC1C=CCC2C(=O)N(c3cccc(C(=O)Nc4ccc(Br)cc4)c3)C(=O)C12 (stereo not given) | 4 | 50* | 22 | -14 | -6 | 2
CC(=O)c1c(C)nc2nonc2c1N | 5 | 0 | 76* | 8 | -1 | -6
COCC#Cc1ccc2c(c1)O[C@H](CN(C)C(=O)c1ccccc1)[C@@H](C)CN([C@H](C)CO)S2(=O)=O | 1 | -26 | x | x | x | x
O=C1NC[C@H](c2ccccc2)OC(=O)[C@@H](Cc2ccc(F)cc2)CC/C=C/C[C@H]1CC(=O)N(CCO)Cc1ccccc1 | 30 | 71* | 18 | -20 | 8 | x
Cc1ccc(F)cc1N=Cc1c(O)c2ccccc2oc1=O | x | x | 58* | -4 | -20 | -12
O=C(/C=C/c1ccccc1)NC(NC(=S)Nc1ccc(Cl)cc1)C(Cl)(Cl)Cl (stereo not given) | 8 | 0 | 75 | 4 | 16 | 3
CC(=O)c1ccc(Nc2nc(C(N)Cc3ccc(C(F)(F)F)cc3)cs2)cc1 (stereo not given) | 52* | 36 | x | x | x | x
CC1(C(=O)NS(=O)(=O)C2CC2)CCN(C(=O)c2ccc3ccccc3n2)C1 (stereo not given) | 0 | -7 | x | x | x | x
CCN(c1ccccc1)S(=O)(=O)c1ccc(OC)c(NC(=O)CNCCc2ccccc2)c1 | 31 | 55* | 27 | 14 | -10 | 5
C[C@H](NC(=O)[C@@H]1CCCN1C(=O)OC(C)(C)C)c1ccccc1 | 2 | -1 | x | x | x | x
COc1ccc(C=CC(=O)c2c(N)n(C)c(=O)n(C)c2=O)cc1 | 1 | -3 | x | x | x | x
CC(NC(=O)Nc1ccc([N+](=O)[O-])cc1)C(c1cccs1)N1CCCC1 (stereo not given) | 48* | -2 | 15 | -17 | -21 | 1
O=C(NCCN1CCc2ccccc2C1)C1CCN(S(=O)(=O)N2CCCCC2)CC1 | 6 | 6 | 10 | -10 | -18 | 20*
CC1CCN(CCC(=O)N/N=C/c2ccc([N+](=O)[O-])cc2)CC1 | 0 | 13 | 45* | -7 | -26 | -8
CC(=O)NC(c1ccccc1)c1nc(-c2cccnc2)cs1 (stereo not given) | 3 | -7 | x | x | x | x
CCOC(=O)c1[nH]c(C)c(C(=O)OCC)c1C | -2 | -29 | 15 | -17 | -8 | -10
C#CCN1C(=O)S/C(=C/C=C/c2ccc(N(C)C)cc2)C1=O | 24 | 34 | 21 | 72* | 79* | 15
COc1ccc(NC(=O)c2cc(-c3ccccc3OC)on2)cc1 | 7 | 18 | 45* | -18 | -1 | 10
CCOc1ccccc1N1C(=O)CN(Cc2ccc(OC)c(OC)c2)C1=S | 4 | 8 | 56* | -28 | -16 | 4
